Data reported in publication PMC8233206 (The Journal of Biological Chemistry, 2021).
Read-outs that look alike come from different tables or passages of the source. Each block holds one compound with its values, some of them ahead of it.

Columns and labels:
Panc03.27 cells = experiment: Seahorse XF glycolysis stress assay, glucose-induced ECAR; format: cell-based, human
Summary of the method: (§1)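 Seeded 48 h before in growth medium (1.5 × 10⁴ Panc03.27, MDA-MB-231, HPNE; 1.2 × 10⁴ Mia Paca-2; 2.0 × 10⁴ QGP1). MCT1/2 inhibitor 0.5 μM or DMSO added 4 h pre-assay. Medium: DMEM without NaHCO₃, 2 mM glutamine, 5 mM glucose, pH 7.4. Injected in order: 2 mM sodium pyruvate, 10 mM glucose, 2 μM oligomycin, 50 mM 2-DG. Glucose-induced/baseline ECAR ratio, normalized to Hoechst cell counts and 0 mM pyruvate; three experiments.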

Mia Paca-2 cells = experiment: as above; format: cell-based, human
Summary of the method: as §1

QGP1 cells = experiment: as above; format: cell-based, human
Summary of the method: as §1

MDA-MB-231 cells = experiment: as above; format: cell-based, human
Summary of the method: as §1

HPNE cells = experiment: as above; format: cell-based, human
Summary of the method: as §1

[1] = mice; injection of 80 mM hyperpolarized solution; cited from earlier work
[2] = humans; 230 mM at 5 ml/s injection rate; cited from earlier work
bovine heart LDH = bovine heart LDH (Bos taurus, UniProt Q5E9B1); experiment: LDH coupled-enzyme kinetic assay; format: biochemical
[3] = target: purified human recombinant LDHA (Homo sapiens, UniProt P00338); experiment: LDH coupled-enzyme kinetic assay; format: biochemical
human recombinant LDHB = human recombinant LDHB (Homo sapiens, UniProt P07195); experiment: LDH coupled-enzyme kinetic assay; format: biochemical
[4] = tested on: LDH in extracts from Panc03.27 cells; experiment: LDH enzyme kinetics in cell extracts; format: biochemical, human; settings: Panc03.27 cell extract
Summary of the method: (§2)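 Cells washed in ice-cold PBS, lysed in ice-cold LDH assay lysis buffer, protein measured by Coomassie. Extract mixed with Tris/NaCl/NADH buffer and Tris/NaCl/pyruvate (0–30 mM). Plate shaken 30 s, then A340 read five times at 30-s intervals; initial velocities from NADH oxidation. Enzyme-free and pyruvate-free controls run. Vmax, Vpeak, apparent Km and Ki from biphasic curve fits. Triplicate, three independent experiments; mean ± SE.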

[5] = tested on: LDH in extracts from Mia Paca-2 cells; experiment: LDH enzyme kinetics in cell extracts; format: biochemical, human; settings: Mia Paca-2 cell extract
Summary of the method: as §2

[6] = tested on: LDH in extracts from QGP1 cells; experiment: LDH enzyme kinetics in cell extracts; format: biochemical, human; settings: QGP1 cell extract
Summary of the method: as §2

[7] = tested on: LDH in extracts from MDA-MB-231 cells; experiment: LDH enzyme kinetics in cell extracts; format: biochemical, human; settings: MDA-MB-231 cell extract
Summary of the method: as §2

[8] = tested on: LDH in extracts from HPNE cells; experiment: LDH enzyme kinetics in cell extracts; format: biochemical, human; settings: HPNE cell extract
Summary of the method: as §2

[9] = 0.5 μM AZD3965 pretreatment 4 h, 5 mM glucose, vs DMSO control
[10] = LDH bovine heart, pyruvate 0–30 mM
[11] = read-out: Ki (apparent, substrate inhibition)
[12] = 2 mM sodium pyruvate, medium with 5 mM glucose, DMSO control

Chain of human recombinant LDHB (P07195 whole entry): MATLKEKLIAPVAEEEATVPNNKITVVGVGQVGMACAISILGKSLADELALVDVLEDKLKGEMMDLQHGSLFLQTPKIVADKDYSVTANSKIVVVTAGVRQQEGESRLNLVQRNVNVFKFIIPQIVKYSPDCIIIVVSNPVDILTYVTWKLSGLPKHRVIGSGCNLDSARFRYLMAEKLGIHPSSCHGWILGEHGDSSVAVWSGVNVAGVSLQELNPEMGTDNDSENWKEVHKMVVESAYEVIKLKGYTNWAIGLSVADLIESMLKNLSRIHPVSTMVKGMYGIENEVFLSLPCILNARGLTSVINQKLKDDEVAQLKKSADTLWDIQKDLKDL
Chain of bovine heart LDH (Q5E9B1 2-334): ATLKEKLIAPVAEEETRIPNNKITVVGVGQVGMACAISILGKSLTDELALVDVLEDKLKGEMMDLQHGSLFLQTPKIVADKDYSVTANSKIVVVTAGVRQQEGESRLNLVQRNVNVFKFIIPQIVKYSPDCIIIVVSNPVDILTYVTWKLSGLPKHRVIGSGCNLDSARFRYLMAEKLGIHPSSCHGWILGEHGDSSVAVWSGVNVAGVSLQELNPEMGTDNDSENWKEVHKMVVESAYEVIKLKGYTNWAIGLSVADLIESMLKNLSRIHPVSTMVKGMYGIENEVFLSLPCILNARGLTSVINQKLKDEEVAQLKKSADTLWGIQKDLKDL

Compound: Cc1[nH]nc(C(F)(F)F)c1Cc1sc2c(c1C(=O)N1C[C@](C)(O)CO1)c(=O)n(C)c(=O)n2C(C)C [AZD3965, reference compound]
Effect on 2 mM pyruvate-induced inhibition of glucose-stimulated ECAR (Panc03.27 cells; [9]): blocked | Effect on 2 mM pyruvate-induced inhibition of glucose-stimulated ECAR (Mia Paca-2 cells; [9]): blocked | Effect on 2 mM pyruvate-induced inhibition of glucose-stimulated ECAR (QGP1 cells; [9]): blocked | Effect on 2 mM pyruvate-induced inhibition of glucose-stimulated ECAR (MDA-MB-231 cells; [9]): no significant effects | Effect on 2 mM pyruvate-induced inhibition of glucose-stimulated ECAR (HPNE cells; [9]): blocked

Compound: CC(=O)[13C](=O)O [[1-^13C]pyruvate]
Blood pyruvate concentration [1]: ~8 mM | Blood pyruvate concentration [2]: ≥ 2 mM

Ki (bovine heart LDH): 1.75 ± 0.11 mM | Vmaz (maximal initial velocity from activation curve fit) (bovine heart LDH; [10]): 3.23 ± 0.10 ΔAbs/s∗10^−3/μg protein | Vpeak (peak initial velocity of the biphasic curve fit) (bovine heart LDH; [10]): 2.08 ΔAbs/s∗10^−3/μg protein | Ki [3]: 5.33 ± 0.49 mM | Vmaz (maximal initial velocity from activation curve fit) ([3]; rLDHA, pyruvate 0–30 mM): 1.00 ± 0.04 ΔAbs/s∗10^−3/μg protein | Vpeak (peak initial velocity of the biphasic curve fit) ([3]; rLDHA, pyruvate 0–30 mM): 0.75 ΔAbs/s∗10^−3/μg protein | Ki (human recombinant LDHB): 2.88 ± 0.4 mM | Vmaz (maximal initial velocity from activation curve fit) (human recombinant LDHB; rLDHB, pyruvate 0–30 mM): 1.00 ± 0.05 ΔAbs/s∗10^−3/μg protein | Vpeak (peak initial velocity of the biphasic curve fit) (human recombinant LDHB; rLDHB, pyruvate 0–30 mM): 0.75 ΔAbs/s∗10^−3/μg protein
Compound: CC(=O)C(=O)O [pyruvate]
Vmaz (maximal initial velocity from activation curve fit) [4]: 2.00 ± 0.07 ΔAbs/s∗10^−3/μg protein | Vpeak (peak initial velocity of the biphasic curve fit) [4]: 1.56 ΔAbs/s∗10^−3/μg protein | Ki [4, 11]: 2.33 ± 0.21 mM | Km ([4]; read-out: Km (apparent)): 50 µM | Vmaz (maximal initial velocity from activation curve fit) [5]: 0.88 ± 0.03 ΔAbs/s∗10^−3/μg protein | Vpeak (peak initial velocity of the biphasic curve fit) [5]: 0.66 ΔAbs/s∗10^−3/μg protein | Ki [5, 11]: 4.26 ± 0.32 mM | Km ([5]; read-out: Km (apparent)): 110 ± 10 µM | Vmaz (maximal initial velocity from activation curve fit) [6]: 1.85 ± 0.05 ΔAbs/s∗10^−3/μg protein | Vpeak (peak initial velocity of the biphasic curve fit) [6]: 1.42 ΔAbs/s∗10^−3/μg protein | Ki [6, 11]: 3.42 ± 0.25 mM | Km ([6]; read-out: Km (apparent)): 80 ± 10 µM | Vmaz (maximal initial velocity from activation curve fit) [7]: 2.98 ± 0.17 ΔAbs/s∗10^−3/μg protein | Vpeak (peak initial velocity of the biphasic curve fit) [7]: 2.20 ΔAbs/s∗10^−3/μg protein | Ki [7, 11]: 3.39 ± 0.5 mM | Km ([7]; read-out: Km (apparent)): 100 ± 20 µM | Vmaz (maximal initial velocity from activation curve fit) [8]: 2.71 ± 0.08 ΔAbs/s∗10^−3/μg protein | Vpeak (peak initial velocity of the biphasic curve fit) [8]: 1.98 ΔAbs/s∗10^−3/μg protein | Ki [8, 11]: 2.67 ± 0.2 mM | Km ([8]; read-out: Km (apparent)): 90 ± 10 µM | Decrease of glucose-stimulated ECAR (Panc03.27 cells; [12]): > 30% | Decrease of glucose-stimulated ECAR (Mia Paca-2 cells; [12]): > 30% | Decrease of glucose-stimulated ECAR (QGP1 cells; [12]): > 30% | Decrease of glucose-stimulated ECAR (MDA-MB-231 cells; [12]): > 30% | Decrease of glucose-stimulated ECAR (HPNE cells; [12]): less than 10%
